Assay outcomes: PubChem BioAssay, several laboratories
M18AAP inhibitor: PfM18AAP inhibitors, malaria aminopeptidase, primary screen, biochemical, QFRET, recombinant enzyme | M18 aspartyl aminopeptidase (Plasmodium falciparum 3D7) | H-Glu-NHMec fluorogenic cleavage | inhibition, % at 7.35 µM | 290,000 tested, 1.2% active;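 active = inhibition above the campaign mean inhibition over all tested compounds plus 3 SD, cut at about 28% in these data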;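 note: 0% = plate median of test compound wells and 100% = 2 mM ZnCl2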
m5-HT2A agonist: mouse Htr2a agonists via beta-arrestin recruitment, primary screen, cell-based, luminescence. 5-hydroxytryptamine receptor 2A (Mus musculus), P35363. CHO-K1 mHTR2A beta-arrestin complementation; percent of 30 µM serotonin response. activation, % at 7.6 µM. 360,000 tested, 0.66% active. AID 624169, 2012;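 active = activation above a run cutoff, the mean activation of all tested compounds plus 3 SD, cut at about 14% in these data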;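 note: 0% = plate median of compound wells and 100% = 30 µM serotonin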
Target sequence (P35363 whole entry, looked up): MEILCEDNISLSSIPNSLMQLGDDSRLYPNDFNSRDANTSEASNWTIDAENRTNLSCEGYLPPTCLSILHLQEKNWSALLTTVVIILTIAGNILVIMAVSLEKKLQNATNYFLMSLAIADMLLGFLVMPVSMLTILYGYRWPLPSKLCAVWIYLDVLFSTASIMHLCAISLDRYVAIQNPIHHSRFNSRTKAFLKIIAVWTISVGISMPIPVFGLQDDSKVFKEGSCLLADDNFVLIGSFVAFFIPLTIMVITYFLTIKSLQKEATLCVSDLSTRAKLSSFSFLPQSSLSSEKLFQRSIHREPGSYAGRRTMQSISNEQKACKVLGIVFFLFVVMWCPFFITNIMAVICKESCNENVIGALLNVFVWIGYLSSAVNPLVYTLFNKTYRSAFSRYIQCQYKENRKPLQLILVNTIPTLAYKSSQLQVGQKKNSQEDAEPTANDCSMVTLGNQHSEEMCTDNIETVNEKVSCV
HGIII-sPLA2 inh: human group III sPLA2 inhibitors, primary screen, biochemical, QFRET, BODIPY PC-A2 liposome substrate | QFRET BODIPY PC-A2 liposome hydrolysis, fluorescence | inhibition, % at 12.2 µM | 370,000 tested, 0.56% active;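 active = inhibition above mean plus 3 SD of compounds lying within the high and low control bounds, cut at about 19% in these data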;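 note: 0% = median of test compound wells and 100% = no enzyme DMSO wells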
Arr AP2 block: inhibitors of beta-arrestin/AP2 binding, primary screen, biochemical, GPCR trafficking, flow cytometry; FITC-arrestin peptide / GST-AP2 beads; AP2 beta2 appendage carries R879A mutation; AID 504490, 2011; inhibition, % at 10 µM; beta-arrestin 1 C-terminal peptide binding to AP2 beta2-adaptin appendage (human); 340,000 tested, 0.31% active;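 active = inhibition above a set limit, near 3 SD of compounds lacking own fluorescence, cut at about 54% in these data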;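 note: plate controls were DMSO wells for no effect and 5 µM unlabelled arrestin peptide for full effect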
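test system = AP2 appendage R879A on GSH beads | buffer or medium = PBS plus Tween 20 (0.05%) and BSA (0.1%) | incubation = 12 min plus 1 h, RT | detection = bead flow cytometry, FITC channel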
Lipid droplet: inhibitors of hepatocyte lipid droplet formation, primary screen, imaging, high-throughput imaging, BODIPY stain; inhibition, % at 6.5 µM; 240,000 tested, 0.4% active; AML12 mouse hepatocytes, oleate lipid droplets; AID 1656, 2009;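 active = lipid droplet intensity inhibited by at least 50%, with more than 500 cells counted; inconclusive = wells with under 300 cells, treated as cytotoxic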
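material = mouse AML12 hepatocyte cell line, fixed after treatment | also added = 100 µM oleic acid challenge | doses = compound at 6.5 µM only | schedule = overnight exposure | technique = Image-based BODIPY and DAPI two-channel analysis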
NRP1-CendR mod: modulators of CendR peptide binding to NRP-1, primary screen, biochemical, fluorescence polarization, uHTS; inhibition, % at 25 µM; 360,000 tested, 0.85% active; FAM-RPARPAR peptide binding to NRP-1; AID 602438, 2012;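 active = inhibition or corrected inhibition above about 18%, plus a signal ratio from 0.5 to 1.5, limit read from the data, passing the limit was not always enough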
Numbers without * were called inactive; ? = inconclusive; . = no result shown. Compounds with a hit are over-represented: about 3.3% of the library has one in this group of screens.

SMILES	M18AAP inhibitor	m5-HT2A agonist	HGIII-sPLA2 inh	Arr AP2 block	Lipid droplet	NRP1-CendR mod
O=C(OC12CCCN(C1)/C(=C/c1ccc(Cl)cc1)C2)C1CCCC1 (stereo not drawn)	.	.	3.2	.	.	.
CCOc1ccc(OCc2ccc(C(=O)N3CCc4ccccc4C3)o2)cc1	2.3	15.4*	-7.8	25.5	.	2.1
O=C(O)COc1ccc2c3c(c(=O)oc2c1)CCCC3	3.8	-0.1	0.8	7.4	-0.9	6.4
O=S(=O)(c1cccs1)N1CCN(c2ccc(O)cc2)CC1	37.3*	-3.0	-1.1	36.0	-25.4	9.3
COc1ccc(OC)c(CCNC(=O)Cn2nc(C)c3c(C)n(-c4ccc(C)cc4)nc3c2=O)c1	-2.2	-3.2	4.0	-2.0	40.6	19.8
O=C(CN1C(=O)CSc2ncccc21)NCCN1CCOCC1	-4.4	-5.9	-5.8	49.6	.	-1.3
N#Cc1c(-c2ccco2)nc(NCC2CCCO2)[nH]c1=O (stereo not drawn)	3.9	-1.4	5.2	0.4	-4.4	26.8*
CC(=O)NCCNc1nc(NC(C)C)nc2ccsc12	.	5.2	5.7	.	.	26.4*
Cc1ccc(N=C2NC(=O)/C(=C/c3cccnc3)S2)c(C)c1	2.9	-6.7	-18.5	42.1	-4.5	-0.1
Cc1nc2ccc(S(=O)(=O)NCC(=O)N(C)Cc3ccccc3)cc2s1	3.0	3.9	-2.3	8.3	7.8	26.0*
Cc1cc(Br)ccc1N=C1NC(=O)CS1	29.6*	-2.1	-4.7	10.8	2.3	2.3
CC(C)CN1C(=O)C[C@@]2(C(=O)N(C)c3ccc(NS(=O)(=O)C4CCCCC4)cc32)C1c1ccccc1 (stereo partly drawn)	.	.	-11.1	.	.	.
COC(=O)[C@@]12C[C@@H](CC(=O)NCCC(C)C)C(=O)N(Cc3ccc4c(c3)OCO4)C1=CCC(C)(C)C2	.	-1.9	-6.6	.	.	6.4
CCC(CC)C(=O)N(C)c1c(C)nc2c(OCCC3CCCCC3)cccn12	.	-4.6	-6.8	.	.	10.3
Cc1ccccc1N=Cc1cccc(O)c1O	29.8*	-2.5	.	14.6	-3.4	2.4
Cc1ccnc(N2CCC(C(=O)Nc3ccc4c(c3)OCCO4)CC2)n1	2.9	-4.8	3.6	-5.1	-7.6	24.8*
C/C(=N\NC(=O)c1cc(-c2cccs2)nc2ccccc12)c1ccccn1	-0.1	-3.1	-2.8	-1.2	-51.5	30.2*
COC(=O)C[C@H]1C[C@H]2c3cc(NC(=O)C4CCOCC4)ccc3O[C@H]2[C@@H](CO)O1	.	-2.7	4.9	.	.	7.2
COC(=O)[C@H]1CN(C(=O)c2ccccc2)C(=O)N1	13.5	-3.1	7.8	-0.9	17.4	24.9*
COc1ccc(CN(CCCN2CCOCC2)C(=O)Nc2cccc(Cl)c2)cc1OC	8.1	5.4	-5.9	2.5	.	26.7*
COc1cccc(/C=C2\CC3(OC(=O)c4ccc(F)cc4)CCCN2C3)c1 (stereo not drawn)	.	.	-7.5	.	.	.
Cn1c(CCN2CCCC2)nc2cc(NC(=O)COc3ccc(Cl)cc3)ccc21	.	-8.6	-4.2	.	.	18.9*
Oc1ccc(O)c2c1C1c3ccccc3C2c2ccccc21	81.2*	.	.	.	-0.8	.
CC(=O)N1CCN(C(=O)c2ccc(CNC(=O)c3cccc(Br)c3)cc2)CC1	.	.	1.4	.	.	.
CCN1CCCCC(NC(=O)c2ccc(Cl)cc2Cl)C1=O (stereo not drawn)	.	.	7.8	.	.	.
SMILES	M18AAP inhibitor	m5-HT2A agonist	HGIII-sPLA2 inh	Arr AP2 block	Lipid droplet	NRP1-CendR mod
CCCCN1C(=O)C2(NNc3ccccc3O2)c2ccccc21 (stereo not drawn)	9.4	4.8	-8.4	3.1	-0.5	-167.9
COc1ccc(NC(=O)Nc2ccc(Br)cn2)cc1	-9.0	-0.9	0.5	0.7	12.5	24.3*
CC(Nc1cccc2ccccc12)C(=O)N/N=C/c1ccccn1 (stereo not drawn)	8.2	-0.2	9.3	6.0	-2.3	39.7*
CN(C)c1ccc(/C=C/c2ccc3ccccc3[n+]2C)cc1	3.5	-0.6	19.5*	-4.3	-111.8	-42.8
COc1ccc(C(=O)N/N=C/c2sc3ccccc3c2O)cc1	27.7	-4.1	.	5.5	-10.6	121.3
Cc1c(C)n(C)c2ccc(C(=O)NCCCN3CCCC3)cc12	13.4	-6.7	-4.5	-10.0	-15.9	-5.9
CCOc1ccc2nc3cc(N=Nc4ccc(N)nc4N)ccc3c(N)c2c1	.	-3.5	.	.	.	50.1*
Nc1ccc(C(=O)OCC(=O)N2c3ccccc3Sc3ccccc32)cc1[N+](=O)[O-]	-3.8	-1.3	-7.7	-8.3	-52.1	-22.2
CCOC(=O)C1CCCN(Cc2ccc(OC)c(OCc3ccccc3)c2)C1 (stereo not drawn)	-1.9	6.1	-2.2	6.9	-42.6	22.8*
CSCC[C@H](NC(=O)[C@@H]1Cc2ccccc2CN1)C(=O)Nc1ccc2c(c1)OCCO2	3.9	-0.4	-2.4	-0.9	10.3	6.3
Cc1ccc(-n2c(C)cc(C)c(C#N)c2=O)cc1C	5.5	0.7	-1.6	-2.9	-17.9	29.6*
O=C(c1ccc(S(=O)(=O)Nc2ccccc2Cl)cc1)N1CCOCC1	.	-0.9	4.8	0.8	.	26.5*
CC[C@@H](C(=O)[C@@H](C)[C@@H](O)[C@H](C)[C@@H]1O[C@@H]([C@@H](CC)C(=O)O)CC[C@@H]1C)[C@H]1O[C@]2(C=C[C@@H](O)[C@]3(CC[C@@](C)([C@H]4CC[C@](O)(CC)[C@H](C)O4)O3)O2)[C@H](C)C[C@@H]1C	.	23.3*	-15.9	-1.8	.	7.1
Cc1ccc(C(=O)NCC(=O)N(C)Cc2cccc(F)c2)s1	.	3.5	6.0	-5.3	.	3.1
Cc1ncc([N+](=O)[O-])n1Cc1ccccc1	-4.0	-3.2	0.3	0.7	13.8	1.5
O=C(c1ccc(-c2cccc(Cl)c2)o1)N1CCN(c2ccc([N+](=O)[O-])cc2)CC1	-9.1	-3.8	-4.2	19.9	21.4	28.9*
CC(=O)c1ccc2noc(-c3ccc(F)cc3)c2c1	0.7	-0.4	-12.6	0.4	-3.8	37.3*
O=C(Cc1c[nH]c2ccccc12)Nc1ccc(Nc2cccnc2)c(-c2ccc(Cl)c(Cl)c2)c1	.	.	-18.7	.	.	.
Cc1cc2cc(CNC(=O)c3ccc4c(c3)OCO4)ccc2n1C	18.5	-0.4	-4.0	12.1	-35.0	19.6*
COCC(=O)NCc1ccc2c(c1)cc(C)n2C	5.5	6.1	-2.5	7.2	6.0	-1.0
CCC1(CC)C(=O)NN(c2ccccc2)C1=O	-4.0	2.1	4.7	3.7	17.0	26.8*
CCCSc1nnc2n(-c3ccccc3OC)c(=O)c3c4c(sc3n12)CCC4	-2.2	7.9	2.3	-8.4	5.3	12.9
CCCC1CCC2(CCCN2CCOC(=O)Nc2ccccc2C)CC1 (stereo not drawn)	.	.	-7.2	.	.	.
COC(=O)[C@@]12C[C@@H](CC(=O)N3CCN(C(=O)c4ccco4)CC3)C(=O)N(CCc3ccc(OC)c(OC)c3)C1=CCC(C)(C)C2	.	-1.6	-3.3	.	.	-1.2
